Source: PubChem BioAssay
Env fusion inh: blocks HIV Env-driven cell-cell fusion; HeLa-JRFL Env/CEM21 cell fusion, luciferase; inhibition, % at 12.3 µM; hit rate 1.1% among 360,000;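 active = mean replicate inhibition score of at least 50 and every replicate individually at or above 50; inconclusive = only one of the two criteria met; inactive = mean below 50 and not all replicates reaching 50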;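 note: 0% = plate neutral controls and 100% = maraviroc near 300 nM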
FN deposition inh: fibronectin deposition inhibition | AH1F fibroblasts, Alexa488-fibronectin deposition fluorescence, overnight | inhibition, % at 12.6 µM | hit rate 0.086% among 350,000;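 active = mean inhibition across replicates of 30% or more, regardless of how many single replicates reach that level; inconclusive = mean under 30% yet at least half of replicates reach 30%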;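 note: positive control wells lacked labelled fibronectin entirely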
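Measured by – fluorescence 485/525 nm · System – AH1F fibroblast monolayer, labelled fibronectin deposition · Amount – 10000 cells per well · Buffer or medium – serum-reduced DMEM (2% serum) · Doses – single dose, pinned · Also added – fluorescent fibronectin at 24 nM final · Schedule – 1 h cell attachment, overnight exposure to compound and label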
AF4-AF9 inh: MLL-AF4/AF9 protein interaction inhibition. P42568. hit rate 0.47% among 350,000. AID 651704. inhibition, % at 10 µM. AlphaScreen, biotin-AF4 peptide binding to FLAG-AF9;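 active = every replicate reaching a set inhibition limit, whatever the replicate mean, cut at about 25% in these data; inconclusive = mean inhibition reaches that limit but some replicates miss it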;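 note: 0% = plate neutral control median and 100% = total signal loss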
Target sequence (P42568 whole entry, looked up): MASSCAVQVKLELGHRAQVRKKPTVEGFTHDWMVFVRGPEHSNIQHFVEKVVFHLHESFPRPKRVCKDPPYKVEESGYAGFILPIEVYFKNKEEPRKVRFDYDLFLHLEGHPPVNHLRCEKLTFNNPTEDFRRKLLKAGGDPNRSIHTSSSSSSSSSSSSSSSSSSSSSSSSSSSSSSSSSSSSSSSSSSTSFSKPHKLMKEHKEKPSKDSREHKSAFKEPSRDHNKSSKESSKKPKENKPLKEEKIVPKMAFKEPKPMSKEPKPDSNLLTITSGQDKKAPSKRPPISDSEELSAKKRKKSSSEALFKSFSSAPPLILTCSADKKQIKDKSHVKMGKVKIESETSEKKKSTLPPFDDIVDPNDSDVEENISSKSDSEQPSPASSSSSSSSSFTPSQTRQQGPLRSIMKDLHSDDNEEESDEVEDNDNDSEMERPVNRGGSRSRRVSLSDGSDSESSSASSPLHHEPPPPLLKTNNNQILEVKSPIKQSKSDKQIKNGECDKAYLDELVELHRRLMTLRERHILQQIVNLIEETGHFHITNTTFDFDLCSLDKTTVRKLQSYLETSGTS
PAX8 reporter: inhibitors of PAX8 transcriptional activity in RMG-I cells; hit rate 1.2% among 360,000; RMG-I TPO-luciferase reporter, SteadyGlo, 24 h; AID 652154; inhibition, % at 12.6 µM;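 active = mean replicate inhibition at least 60% with every replicate also reaching 60%; inconclusive = only one of the two criteria is met; inactive = mean below 60% and not all replicates reaching 60%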;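 note: luciferase light reporting Pax8 driven TPO promoter activity; plate controls were median of neutral control wells for no effect and mitoxantrone controls for full effect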
EWS-Fli inh: inhibitors of EWS/Fli oncoprotein transcriptional activity; A673 NR0B1-luciferase reporter, viability-normalised; AID 651661; inhibition, % at 12.6 µM; hit rate 0.67% among 350,000;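 active = mean inhibition of at least 50% after viability correction, with every replicate also passing that limit; inconclusive = mean reaches 50% but only one of two replicates passes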;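 note: firefly luciferase signal divided by Alamar Blue viability fluorescence both relative to DMSO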
N-glyco inh: N-linked glycosylation inhibition; D54 ERlucT glycosylation luciferase reporter, 24 h; percent of 100 nM tunicamycin response; reporter increase, % at 12.5 µM; hit rate 0.23% among 360,000; AID 588692;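 active = mean luciferase reporter signal, scaled so untreated is 0 and the glycosylation-blocking control 100, at or above a set limit in every replicate; inconclusive = mean reaches the limit but not every replicate does; inactive = mean below the limit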;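 note: luciferase carries N-glycosylation sites so blocking glycosylation raises the light; 0% = median of neutral control wells and 100% = median of 100 nM tunicamycin wells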
* hit, by the source's call; ? = inconclusive; . = not tested or not shown; [ ] = dose if it differs, or a comment. Compounds with a hit are over-represented: about 2.5% of the library has one in this group of screens.

SMILES	Env fusion inh	FN deposition inh	AF4-AF9 inh	PAX8 reporter	EWS-Fli inh	N-glyco inh
C[C@H]1CN([C@@H](C)CO)C(=O)c2cc(C#CCN(C)C)cnc2O[C@H]1CN(C)C(=O)Cc1cccnc1	5[16.7 µM]	-2	0	.	-4	.
C[C@@H]1CCCCO[C@H](CN(C)C(=O)C2CCCCC2)[C@H](C)CN([C@H](C)CO)C(=O)c2cc(NS(=O)(=O)c3cccs3)ccc2O1	10[16.7 µM]	.	-9	.	1	.
CCCCn1c(CN2CCN(c3cccc(Cl)c3)CC2)nc2c1c(=O)[nH]c(=O)n2C	.	.	5	.	58*	17
CCOC(=O)c1ccc(N=c2sc(C(=O)OC)cc(=O)n2Cc2ccco2)cc1	-38	8	21	12	8	56*
O=C(NCCc1ccncc1)[C@@H]1[C@@H](CO)[C@@H]2Cn3c(ccc(-c4cccc(F)c4)c3=O)[C@H]1N2	.	.	-5	5	0	.
Nc1ccc2nc(-c3ccc(Cl)cc3)[nH]c2c1	-68	-2	?	80*	-57	-1
COc1ccc(-c2c(S(=O)(=O)c3ccccc3)cnn2-c2ccccc2)cc1	63*	-1	.	.	.	-2
Oc1ccc(NCc2ccccc2OCc2ccccc2)cc1	5	5	-10	1	-17	52*
O=C(C[C@@H]1CC[C@@H]2[C@H](COC[C@H](O)CN2S(=O)(=O)c2ccccc2)O1)NCc1ccc2c(c1)OCO2	.	-3	-1	0	-2	.
C[C@H](CO)N1C[C@H](C)[C@@H](CN(C)Cc2ccc(Cl)c(Cl)c2)Oc2ccc(NC(=O)CCCCCC(=O)Nc3ccccc3N)cc2CC1=O	.	.	3	29	?	.
CCCN(CCC)S(=O)(=O)c1ccc(N2CCCC2=O)c([N+](=O)[O-])c1	-9	-5	-1	7	2	3
C[C@@H]1CN([C@@H](C)CO)C(=O)c2cc(NC(=O)c3ccncc3)ccc2O[C@@H]1CN(C)Cc1ccc(-c2ccccc2)cc1	.	4	7	15	17	.
C[C@@H]1CCCCO[C@H](CN(C)C(=O)Nc2ccc(C(F)(F)F)cc2)[C@@H](C)CN([C@H](C)CO)C(=O)c2cc(NS(=O)(=O)c3cccs3)ccc2O1	-7[16.7 µM]	.	-2	3	-14	.
CN(C)c1cccc(/C=C(\C#N)c2ccccc2)c1	-424	18	26*	-51	55*	-9
C[C@@H]1CCCCO[C@H](CN(C)C)[C@@H](C)CN([C@H](C)CO)C(=O)c2cc(NC(=O)Nc3ccc(C(F)(F)F)cc3)ccc2O1	0[16.7 µM]	.	2	-2	-6	.
O=C(C1CCC1)N1CC2(C1)[C@@H](c1ccccc1)[C@@H](CO)N2Cc1ccccc1F	.	4	3	.	-3	.
CC(C)NC(=O)Nc1ccc2c(c1)CC(=O)N([C@H](C)CO)C[C@@H](C)[C@H](CN(C)C)O2	1[16.7 µM]	3	-1	-9	.	.
CCCNC(=O)N(C)C[C@H]1Oc2ncc(-c3ccc(OC)cc3)cc2C(=O)N([C@@H](C)CO)C[C@H]1C	-10[16.7 µM]	.	0	.	-10	.
Cc1n[nH]c(C)c1S(=O)(=O)N1CCCC(C(=O)N2CCN(c3ccc(Cl)cc3)CC2)C1 (stereo not drawn)	29	-6	.	29	.	-5
C[C@H](CO)N1C[C@H](C)[C@H](CN(C)CC2CCCCC2)Oc2c(NC(=O)c3ccncc3)cccc2C1=O	12[16.7 µM]	-4	3	-3	17	.
O=[N+]([O-])c1ccc(O)c(-c2cc(C(F)(F)F)nc(-c3ccccc3)n2)c1	60*	4	0	107*	37	-13
COc1ccc(N(C)S(=O)(=O)c2cccc(C(=O)Nc3nc4ccccc4[nH]3)c2)cc1	8	-10	10	1	1	-8
CO[C@H]1CN(C)C(=O)c2ccc(NC(=O)c3cc(C)on3)cc2OC[C@@H](C)N(CC2CC2)C[C@@H]1C	.	-20	1	2	-3	.
CCC(=O)NCCc1nc(-c2ccccc2)no1	60*	1	2	-6	-14	-1
CCC(=O)N(C)C[C@H]1Oc2cc(C#CC3CCCC3)ccc2S(=O)(=O)N([C@H](C)CO)C[C@H]1C	13[16.7 µM]	2	5	.	1	.
SMILES	Env fusion inh	FN deposition inh	AF4-AF9 inh	PAX8 reporter	EWS-Fli inh	N-glyco inh
CC(=O)Nc1ccc(-c2ccnc3c2CC(C(=O)NCc2ccco2)O3)cc1 (stereo not drawn)	-192	18	1	?	62*	9
C=C(C)COc1ccc(-c2[nH]ncc2-c2ccc(OC)c(OC)c2)c(O)c1	.	.	.	.	.	13
COc1ccc(CN(C)C[C@@H]2OCCCC[C@@H](C)Oc3ccc(NC(=O)Nc4ccc(C(F)(F)F)cc4)cc3C(=O)N([C@@H](C)CO)C[C@H]2C)cc1	58*[16.7 µM]	.	6	98*	71*	.
CC1=NN(C(=O)c2ccccc2)C(O)(c2ccc(Br)cc2)C1 (stereo not drawn)	80*	-4	0	-6	3	-2
C[C@@H]1CN([C@H](C)CO)C(=O)c2cc(NS(=O)(=O)c3cn(C)cn3)ccc2O[C@@H]1CN(C)Cc1ccc2c(c1)OCO2	.	.	-1	.	6	.
COc1ccc(C(C(=O)NC2CCCCC2)N(C(=O)CCl)c2cccc(Cl)c2)cc1 (stereo not drawn)	.	19	-5	115*	53*	-7
C[C@@H]1CCCCO[C@@H](CN(C)Cc2ccc(C(F)(F)F)cc2)[C@H](C)CN([C@H](C)CO)C(=O)c2cc(NC(=O)Nc3ccccc3)ccc2O1	?	21	.	78*	10	.
Cc1sc2cc3c(c(C(=O)c4ccccc4)[n+]2c1C)-c1cccc2cccc-3c12	18	-2	25*	86*	30	.
CC(C)C[C@H](NC(=O)c1nc[nH]c1C(=O)N[C@@H](CC(C)C)C(=O)OC(C)(C)C)C(=O)OC(C)(C)C	70*	-2	5	66*	24	-1
Cc1cc(C)c2c(C)c(C(=O)NCc3ccncc3)oc2c1	3	14	.	.	.	-2
CC(C)NC(=O)N(C)C[C@@H]1Oc2ccc(NC(=O)NC3CCCCC3)cc2C(=O)N([C@@H](C)CO)C[C@@H]1C	13[16.7 µM]	.	-1	.	1	.
C[C@@H]1CN([C@H](C)CO)C(=O)c2cccc(NS(=O)(=O)c3cccs3)c2O[C@H]1CN(C)Cc1ccc(C(F)(F)F)cc1	28[16.7 µM]	.	0	13	4	.
Cc1ccc(NC(=O)c2cccc(S(=O)(=O)N3CCN(c4ccccc4)CC3)c2)nc1	57*	-2	5	27	19	-4
CC1Cc2ccccc2N1C(=O)CSc1nc2c(c(=O)n(C)c(=O)n2C)n1Cc1ccccc1 (stereo not drawn)	56*	-4	.	.	.	4
CN(C)CCCn1c(SCC(=O)Nc2nc(-c3cccc(Br)c3)cs2)nc2ccccc2c1=O	-15	-8	35*	-19	-25	-9
CCCCn1c(SCC(=O)Nc2cc(C(F)(F)F)cc(C(F)(F)F)c2)nnc1C(CC)N(C)C (stereo not drawn)	.	14	-8	45	11	28*
COc1cc(C(=O)Nc2cc3c(cc2N2CCCCC2)n(C)c(=O)n3C)cc(OC)c1OC	22	5	1	-30	39	42*
